Assay results as given in ChEMBL document CHEMBL1151255, “Cyclic peptides from a Ruegeria strain of bacteria associated with the sponge Suberites domuncula” (2004).
In brackets after ≈: the same amount, converted by molar mass. Activity calls are given as the source filed them. No cut-off for these calls is given here. Where a SMILES comes first, the peptide text is derived from it.

Assays:
Saccharomyces cerevisiae = assay: Antimicrobial activity against Saccharomyces cerevisiae; format: functional, organism-based
In short: (§1)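 MIC by twofold serial dilution in duplicate, top concentration 50 μg/mL. Test strains were B. subtilis subsp. spizizenii DSM 347, E. coli DSM 498 and S. cerevisiae DSM 70449. Growth was scored after 48 h at each strain's optimal growth temperature. Gentamycin and nystatin served as controls.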

Escherichia coli = assay: Antimicrobial activity against Escherichia coli; format: functional, organism-based; in short: as §1
Bacillus spizizenii = assay: Antimicrobial activity against Bacillus subtilis subsp. spizizenii; format: functional; in short: as §1

Row | SMILES | Activity (Saccharomyces cerevisiae) | Activity (Escherichia coli) | Activity (Bacillus spizizenii) | MIC (Bacillus spizizenii) [µg/mL]
1 | O=C1CCCNC(=O)CN1 | inactive | inactive | inactive | –
2 | C[C@@H]1NC(=O)[C@H]2C[C@@H](O)CN2C1=O | inactive | inactive | inactive | –
3 | O=C(O)CC[C@@H]1NC(=O)[C@@H]2CCCN2C(=O)[C@H](CCC(=O)O)NC(=O)[C@@H]2CCCN2C1=O (cyclo(EPEP)) | inactive | inactive | inactive | –
4 | O=C(O)CC[C@@H]1NC(=O)[C@@H]2CCCN2C(=O)CNC1=O (cyclo(Glu-Gly-Pro)) | inactive | inactive | – | 50 (≈ 177 µM)
5 | C[C@@H]1NC(=O)[C@@H]2C[C@@H](O)CN2C1=O | inactive | inactive | inactive | –
6 | O=C1[C@@H]2C[C@@H](O)CN2C(=O)[C@@H]2CCCN12 | inactive | inactive | inactive | –
7 | O=C(O)CC[C@@H]1NC(=O)[C@@H]2CCCN2C(=O)[C@H](CO)NC(=O)CNC1=O (cyclo(EGSP)) | inactive | inactive | – | 25 (≈ 67.5 µM)
8 | O=C1NCC(=O)N2CCC[C@@H]12 | inactive | inactive | inactive | –
